Rows were chosen to be rich in hits. Some 2.3% of all compounds tested hit in one or more screens of this group.
ROMK primary – human ROMK K+ channel modulation, primary screen; P48048; Tet-inducible ROMK, thallium flux fluorescence; actives lie on both sides; B-score at 10 µM; 130,000 tested, 2% active;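 active = signal ratio slope over the read window, or its plate-corrected B-score, at least 3 SD from the plate mean, either direction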;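 also: B-score of the F/F0 ratio slope over 7 to 12 s after thallium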
Target sequence (P48048 whole entry, looked up): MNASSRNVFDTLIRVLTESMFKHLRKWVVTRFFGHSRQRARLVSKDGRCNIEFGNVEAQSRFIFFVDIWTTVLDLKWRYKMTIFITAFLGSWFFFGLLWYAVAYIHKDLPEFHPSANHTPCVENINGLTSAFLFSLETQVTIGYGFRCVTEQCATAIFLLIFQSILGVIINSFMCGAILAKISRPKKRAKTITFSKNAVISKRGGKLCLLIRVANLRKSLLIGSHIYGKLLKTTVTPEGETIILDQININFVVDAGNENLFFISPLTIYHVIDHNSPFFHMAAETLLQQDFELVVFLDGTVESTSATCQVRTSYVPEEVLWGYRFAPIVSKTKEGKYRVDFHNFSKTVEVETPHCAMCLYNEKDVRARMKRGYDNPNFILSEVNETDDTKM
SDO1 yeast rescue – restores growth of sdo1-depleted yeast. S. cerevisiae sdo1-depleted JHY4D growth rescue, OD600 30 h; hits give high values; pdr5 snq2 efflux-pump mutant strain. z-score at 10 µM. 140,000 tested, 0.21% active. AID 817;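 active = z-score above 3 at both the 24 hr and the 30 hr optical density reads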
ABCG2 block – blocks JC-1 efflux by human ABCG2 transporter; Q9UNQ0; IgMXP3 cells, flow cytometry; inhibition, % at 6.6 µM; 190,000 tested, 0.1% active; AID 1325;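 active = inhibition above 80%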
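Times: 10 min at 25 °C | Test system: Two drug-resistant human cell lines, ABCG2 and ABCB1 | Quantity: 3 million cells/mL final, two lines in 1:1 ratio | Signal: Flow cytometry, 530 nm JC-1 signal | Dosing: Compound at 6.6 µM | Controls: Nicardipine and DMSO wells | Reagent: JC-1 as fluorescent efflux pump substrate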
Insulin prom up – MIN6 insulin promoter up-regulation. AID 1625. 190,000 tested, 0.3% active. MIN6 insulin promoter-GFP reporter, high-content imaging; hits give high values. z-score at 5 µM;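 active = z-score above 3 at 5 µM with at least 500 cells counted in the well; inconclusive = wells under 500 cells, flagged as cytotoxic or low count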
ABCB1 block – inhibitors of human ABCB1 transporter, ABCG2 counter-screen | P08183 | CCRF-Adr cells, JC-1 efflux, flow cytometry | inhibition, % at 6.6 µM | 190,000 tested, 0.067% active | AID 1326; in the data active = inhibition above about 40%;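 also: higher value means more JC-1 retained so stronger ABCB1 efflux block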
Autophagy HCS – alters autophagy in cells | MEF GFP-LC3 puncta imaging; test concentration mostly 10 µM | 190,000 tested, 0.98% active | calls only at 10 µM (by protocol) | AID 463193;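 active = percentage of spot-positive cells more than 3 SD above its plate mean, without a fluorescence outlier flag or 80% toxicity; inconclusive = no clear call, values can overlap the other calls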
A number is an active result; i = inactive; ? = inconclusive; nt = no result shown; + = active, no number.

SMILES	ROMK primary	SDO1 yeast rescue	ABCG2 block	Insulin prom up	ABCB1 block	Autophagy HCS
Cc1sc2nc(CN3CCCC3)nc(N3CCN(C(=O)c4ccco4)CC3)c2c1C	i	nt	i	i	i	+
COC(=O)Cc1c(C)nc2nc(NCc3ccccc3OC)[nH]n2c1=O	nt	i	i	4.3	i	i
Cc1ccc(NC(=O)C(=O)C2C(=O)Nc3ccccc32)cc1 (stereo not drawn)	i	nt	nt	i	nt	nt
Cc1ccc(N2C(=N)/C(=C3/Nc4ccccc4S3)C(c3ccccc3)C2=O)cc1 (stereo not drawn)	nt	i	i	i	i	+
O=[N+]([O-])c1ccc(N/N=C/c2ccc(OCc3cccc4ccccc34)cc2)nc1	i	nt	i	nt	i	+
Cn1c(=S)[nH]c2scc(-c3cccs3)c2c1=O	4	nt	i	i	i	i
COCc1cc(=O)n2[nH]c(C(C)(C)C)cc2n1	nt	nt	nt	i	nt	nt
Cc1cc(C)nc(Nc2n[nH]c(-c3ccccc3C)n2)n1	nt	nt	i	i	i	+
CCS(=O)(=O)Nc1ccc(-c2nnc(SCC(=O)c3cccc(OC)c3)o2)cc1	i	i	i	i	i	i
Oc1c(C=Nc2cccc3cccnc23)sc2ccccc12	nt	i	i	i	i	+
C=CCn1c(=S)[nH]c2scc(-c3cccs3)c2c1=O	3.5	nt	i	i	i	i
COCCNCC(=O)N1CCCCCC1	i	nt	i	i	i	i
CS(=O)(=O)Nc1ccccc1C(=O)Nc1cc(Cl)cc(Cl)c1	i	i	i	i	i	i
Cc1ccc(C=Nc2ccccc2C(N)=O)cc1	i	i	i	i	i	+
Cc1ccc(-n2c(C)cc(/C=N/NC(=O)CC3(C)OCCO3)c2C)c(C)c1	i	i	i	nt	i	i
O=C(c1cc(COc2c(F)cccc2F)on1)N1CCc2ccccc2C1	i	nt	i	nt	i	i
Clc1ccc2oc(-c3ccccn3)nc2c1	nt	i	i	3	i	i
Clc1ccc2c(c1)C(N1CCNCC1)Cc1ccccc1S2 (stereo not drawn)	nt	i	i	nt	i	+
CCc1[nH]nc2c1C(c1ccc(Br)s1)C(C#N)=C(N)O2 (stereo not drawn)	-4.2	i	i	i	i	i
CCOc1ccc(Cn2c3ccc(OC)cc3c3nc4ccccc4nc32)cc1	i	i	i	i	i	+
C=CCN1C(=O)S/C(=C\c2ccc(N3CCOCC3)cc2C)C1=O	i	i	i	i	i	+
O=C(COC(=O)c1cncc(Br)c1)NC1CCCCCC1	i	nt	i	i	i	i
Cc1c(NC(=O)CN2C(=O)NC(C)(c3ccccc3)C2=O)c(=O)n(-c2ccccc2)n1C (stereo not drawn)	i	i	i	i	i	i
N=c1c2c(-c3ccccc3)c(-c3ccccc3)n(Cc3ccco3)c2ncn1CCO	i	i	i	?	i	i
COc1ccccc1C(=O)N/C(=C/c1cccc([N+](=O)[O-])c1)C(=O)Nc1cccc(C(=O)O)c1	i	nt	i	i	i	i
SMILES	ROMK primary	SDO1 yeast rescue	ABCG2 block	Insulin prom up	ABCB1 block	Autophagy HCS
COc1ccccc1N1CCN(C2CCN(S(=O)(=O)c3ccc(NC(C)=O)cc3)CC2)CC1	nt	nt	i	i	i	i
COCCCNC(=O)/C(C#N)=C1\N=C(NC(=O)c2cccs2)c2ccccc21	nt	nt	nt	i	nt	nt
O=C(CN1CCN(Cc2ccccc2)CC1)Nc1cccc(S(=O)(=O)N2CCCCCC2)c1	i	nt	i	i	i	i
COc1ccc(C2C(C(=O)c3cccs3)=C(O)C(=O)N2c2cccc(C)n2)cc1 (stereo not drawn)	nt	nt	nt	i	nt	nt
Cc1[nH][nH]c(=O)c1C(c1ccc(-c2ccc(Cl)c(C(=O)O)c2)o1)c1c(C)[nH][nH]c1=O	i	nt	i	i	i	+
CC1CCc2c(sc(NC(=O)c3ccccc3C(=O)O)c2C#N)C1 (stereo not drawn)	nt	nt	i	i	i	i
CC(C)CNC(=O)c1c(N)n(/N=C/c2cccnc2)c2nc3ccccc3nc12	i	nt	nt	nt	nt	nt
Cc1ccc(NC(=O)N(Cc2ccc3c(c2)OCO3)Cc2cc3cc4c(cc3[nH]c2=O)OCCO4)cc1	i	i	i	i	i	+
O=C(CCC(=O)OCC(=O)c1ccc(Cl)cc1)NC1CCCCC1	nt	i	i	i	i	i
COC(=O)c1ccccc1NC(=O)Cn1c(-c2nonc2N)nc2ccccc21	i	i	i	i	i	+
O=S(=O)(NCCC1CC1(Cl)Cl)c1ccccc1 (stereo not drawn)	nt	nt	nt	i	nt	nt
O=C(Nc1ccc2nc(SCc3ccc(Cl)cc3)sc2c1)c1ccccc1C(=O)N1CCOCC1	nt	i	i	i	i	+
CN1CC=C2C(C#N)=C(N)C(C#N)(C#N)C(c3ccsc3)C2C1 (stereo not drawn)	nt	i	i	nt	i	i
COC(=O)c1ccc(-c2n[nH]c(=O)c3ccccc23)cc1	nt	i	i	nt	i	i
CCN(CC)CCN1C2=C(C(=O)CC(C)(C)C2)C(c2cccc(F)c2)C2=C1CC(C)(C)CC2=O	i	nt	i	i	i	i
O=C(O)c1cccc(N2C(=O)/C(=C/c3ccc(SCc4ccc(Cl)cc4)o3)SC2=S)c1	-4.2	nt	i	i	i	i
C#Cc1ccc([C@@H]2C=C(C(=O)OCC=C)O[C@H](OCc3ccc(CO)cc3)C2)cc1	nt	nt	i	i	i	i
Cc1ccc(/C=N/N=C2/NC(=O)C(CC(=O)Nc3ccccc3)S2)o1 (stereo not drawn)	i	nt	i	nt	i	i
O=C(CCN1CCN(C/C=C/c2ccccc2)CC1)Nc1ccc(Cl)cc1	nt	i	i	i	i	i
O=C(c1cccs1)N1CCN(Cc2cccc([N+](=O)[O-])c2)CC1	i	i	i	i	i	i
Cc1onc(-c2c(F)cccc2Cl)c1C(O)c1ccc(F)cc1 (stereo not drawn)	i	nt	nt	i	nt	nt
Cc1cccn2cc(-c3ccc(S(=O)(=O)N4CCCCC4)cc3)nc12	i	nt	i	i	i	+
O=C1/C(=C/c2ccc(N3CCCC3)cc2)NC(=S)N1C1CC1	i	i	i	nt	i	+
COc1ccc(C(=O)OCC(=O)Nc2ccc([N+](=O)[O-])cc2OC)c(O)c1	i	nt	i	i	i	+
CSc1nc2c(c(=O)[nH]1)C(c1cccc(Br)c1)CC(=O)N2 (stereo not drawn)	i	nt	i	i	i	i
SMILES	ROMK primary	SDO1 yeast rescue	ABCG2 block	Insulin prom up	ABCB1 block	Autophagy HCS
S=c1[nH]c(-c2ccc(Cl)cc2)cs1	17	nt	i	i	i	i
CC(=O)NC(C)C(=O)OCC(=O)c1ccc(-c2ccccc2)cc1 (stereo not drawn)	i	nt	i	i	i	+
CCCn1c(C)nc2c(c1=O)c1nc3ccccc3nc1n2CCc1ccccc1	nt	nt	nt	nt	nt	i
CCCC(=O)Nc1ccc(Cl)c(NC(=O)c2ccco2)c1	nt	i	i	i	i	i
COc1cc(OC)cc(-n2nnnc2SCC(=O)Nc2ccc(C(C)=O)cc2)c1	i	i	i	nt	i	+
Cc1nc(S(=O)(=O)NC2CCCCC2)c(C#N)c(C)c1Cl	i	i	i	nt	i	i
COc1cc2nc(SCc3c(C)noc3C)n(CCC3=CCCCC3)c(=O)c2cc1OC	i	i	i	i	i	+

Screens deposited in PubChem BioAssay by several laboratories.
